Reference: ChEMBL document CHEMBL4196023, “Cyclic peptide inhibitors of lysine-specific demethylase 1 with improved potency identified by alanine scanning mutagenesis” (Eur J Med Chem, 2018)
The source made the active and inactive calls. No cut-off for these calls is given here. Positions of bridges follow the written chain, without caps; N, C: chain ends. Residues, ends and D or L forms follow the SMILES beside them. *: point of attachment. Decanoyl = CCCCCCCCCC(=O)*

Columns and labels:
K562 [1] = test: Antiproliferative activity against human K562 cells assessed as cell death at 50 uM after 72 hrs by MTS assay relative to control; type: functional
Calu-6 [2] = test: Inhibition of cell proliferation in human Calu6 cells at 50 uM after 72 hrs by MTS assay relative to control; type: functional; settings: Calu-6, 72 h
MCF7 = test: Antiproliferative activity against human MCF7 cells after 72 hrs by MTS assay; type: functional, cell-based; settings: MCF7, 72 h
[3] = biological target: Lysine-specific histone demethylase 1A (Homo sapiens) (UniProt O60341); test: Inhibition of LSD1 in human K562 cells assessed as increase in H3K4me2 expression at 10 uM after 48 hrs by Western lot analysis relative to control; type: cell-based
K562 [4] = test: Antiproliferative activity against human K562 cells after 72 hrs by MTS assay; type: functional, cell-based; settings: K562, 72 h
Calu-6 [5] = test: Antiproliferative activity against human Calu6 cells after 72 hrs by MTS assay; type: functional, cell-based; settings: Calu-6, 72 h
[6] = biological target: Lysine-specific histone demethylase 1A (Homo sapiens) (UniProt O60341); test: Inhibition of LSD1 in human Calu6 cells assessed as increase in H3K4me2 expression at 10 uM after 48 hrs by Western lot analysis relative to control; type: cell-based
[7] = biological target: Lysine-specific histone demethylase 1A (Homo sapiens) (UniProt O60341); test: Inhibition of LSD1 in human NCI-H526 cells assessed as increase in H3K4me2 marks at promoter of FEZ1 at 100 uM after 48 hrs by ChIP-qPCr method; type: cell-based
Outline: (§1)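 NCI-H526 small cell lung carcinoma cells treated 48 h at 100 µM alongside an untreated control. Cells formaldehyde cross-linked, nuclei sonicated and chromatin enzymatically digested. IP with H3K4me2 antibody (normal rabbit IgG as negative control) on protein G magnetic beads. Purified DNA quantified by TaqMan qPCR at promoter regions; fold change by comparative CT (Livak). SD from three qPCR wells.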

[8] = biological target: Lysine-specific histone demethylase 1A (Homo sapiens) (UniProt O60341); test: Inhibition of LSD1 in human NCI-H526 cells assessed as increase in H3K4me2 marks at promoter of IGFBP2 at 100 uM after 48 hrs by ChIP-qPCr method; type: cell-based; outline: as §1
Calu-6 [9] = test: Inhibition of cell proliferation in human Calu6 cells at 100 uM after 72 hrs by MTS assay; type: functional, cell-based
Outline: (§2)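 Calu-6 cells grown in EMEM with 10% FBS. Seeded at 2,000 cells/well and attached for one day, then treated 72 h at 37°C, 5% CO2. MTS added for 2 h and absorbance read at 490 nm minus 690 nm. % cell death calculated against untreated control. Mean of 3 determinations ± S.E.M.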

Calu-6 [10] = test: Inhibition of cell proliferation in human Calu6 cells up to 1 uM after 72 hrs by MTS assay; type: functional, cell-based; outline: as §2
[11] = biological target: LSD1/CoREST complex (Homo sapiens) (UniProt O60341+Q9UKL0); test: Inhibition of recombinant human LSD1/CoREST at 500 nM preincubated for 5 mins followed by ART-(N,N-dimethyl-K)-QTARKSTGGKAPRKQLA substrate addition measured after 25 mins by fluorescence assay relative to control
Sequence of LSD1/CoREST complex (Homo sapiens) (Q9UKL0 whole entry, looked up, other chains not shown): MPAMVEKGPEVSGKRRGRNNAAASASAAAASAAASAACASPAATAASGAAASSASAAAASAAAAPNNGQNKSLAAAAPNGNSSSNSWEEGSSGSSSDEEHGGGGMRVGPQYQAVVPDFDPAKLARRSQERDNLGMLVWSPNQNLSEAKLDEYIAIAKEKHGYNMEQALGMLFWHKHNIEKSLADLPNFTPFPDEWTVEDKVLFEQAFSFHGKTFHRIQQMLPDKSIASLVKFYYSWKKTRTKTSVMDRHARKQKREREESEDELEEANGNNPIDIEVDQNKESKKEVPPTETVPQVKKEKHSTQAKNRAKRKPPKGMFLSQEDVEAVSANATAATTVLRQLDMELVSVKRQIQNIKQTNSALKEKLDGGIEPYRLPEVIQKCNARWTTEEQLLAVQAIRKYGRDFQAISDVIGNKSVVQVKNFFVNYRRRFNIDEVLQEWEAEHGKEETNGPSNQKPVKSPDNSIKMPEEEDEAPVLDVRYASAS

K562 [12] = test: Antiproliferative activity against human K562 cells assessed as cell death at 100 uM after 72 hrs by MTS assay relative to control; type: functional
K562 [13] = test: Antiproliferative activity against human K562 cells assessed as cell death at 1 uM after 72 hrs by MTS assay relative to control; type: functional
[14] = biological target: Lysine-specific histone demethylase 1A (Homo sapiens) (UniProt O60341); test: Inhibition of LSD1 in human K562 cells assessed as increase in H3K4me2 expression after 48 hrs by Western lot analysis

IC50 (MCF7)	fold change (FC) [3]	IC50 (K562 [4])	IC50 (Calu-6 [5])	inhibition [7]	inhibition [8]	SMILES	inhibition (Calu-6 [9])	inhibition (Calu-6 [10])	inhibition [11]	Activity (K562 [12])	Activity (K562 [13])	other results
36.1 µM	17.6	–	92.4 µM	Active	Active	CCCCCCCCCC(=O)NCCCC[C@H](NC(=O)[C@H](C)NC(=O)[C@H](CC(C)C)NC(=O)[C@H](CCC(N)=O)NC(=O)[C@H](CCCCN)NC(=O)[C@H](CCCNC(=N)N)NC(=O)[C@@H]1CCCN1C(=O)[C@H](C)NC(=O)[C@H](CCCCN)NC(=O)CNC(=O)CNC(=O)[C@@H](NC(=O)[C@@H]1CCC(=O)NCCCC[C@H](NC(=O)[C@H](CCSC)NC(=O)[C@@H](NC(=O)[C@H](CCCNC(=N)N)NC(=O)[C@H](C)N)[C@@H](C)O)C(=O)N[C@@H]([C@@H](C)O)C(=O)N[C@@H](C)C(=O)N[C@@H](CCCNC(=N)N)C(=O)N[C@@H](CCCCN)C(=O)N1)[C@@H](C)O)C(N)=O	–	–	–	–	–	Activity [6]: inactive
–	–	–	–	–	–	CSCC[C@H](NC(=O)[C@H](C)NC(=O)[C@H](CCCNC(=N)N)NC(=O)[C@H](C)N)C(=O)N[C@H]1CCCCNC(=O)CC[C@@H](C(N)=O)NC(=O)[C@H](CCCCN)NC(=O)[C@H](CCCNC(=N)N)NC(=O)[C@H](C)NC(=O)[C@H]([C@@H](C)O)NC1=O (H-ARAMKTARKE-NH2; lactam 5-10)	inactive	inactive	59.8%	–	–	–
–	–	–	–	–	–	CSCC[C@H](NC(=O)[C@H](C)NC(=O)[C@H](CCCNC(=N)N)NC(=O)[C@H](C)N)C(=O)N[C@H]1CCCCNC(=O)CC[C@@H](C(=O)N[C@H](C(=O)NCC(N)=O)[C@@H](C)O)NC(=O)[C@H](CCCCN)NC(=O)[C@H](CCCNC(=N)N)NC(=O)[C@H](C)NC(=O)[C@H]([C@@H](C)O)NC1=O (H-ARAMKTARKETG-NH2; lactam 5-10)	inactive	inactive	67.3%	18%	90%	–
–	–	–	–	–	–	CSCC[C@H](NC(=O)[C@H](C)NC(=O)[C@H](CCCNC(=N)N)NC(=O)[C@H](C)N)C(=O)N[C@H]1CCCCNC(=O)CC[C@@H](C(=O)N[C@H](C(=O)NCC(=O)NCC(=O)N[C@@H](CCCCN)C(=O)N[C@@H](C)C(N)=O)[C@@H](C)O)NC(=O)[C@H](CCCCN)NC(=O)[C@H](CCCNC(=N)N)NC(=O)[C@H](C)NC(=O)[C@H]([C@@H](C)O)NC1=O (H-ARAMKTARKETGGKA-NH2; lactam 5-10)	inactive	inactive	73.4%	11%	53%	–
–	–	–	–	–	–	CSCC[C@H](NC(=O)[C@H](C)NC(=O)[C@H](CCCNC(=N)N)NC(=O)[C@H](C)N)C(=O)N[C@H]1CCCCNC(=O)CC[C@@H](C(=O)N[C@H](C(=O)NCC(=O)NCC(=O)N[C@@H](CCCCN)C(=O)N[C@@H](C)C(=O)N2CCC[C@H]2C(=O)N[C@@H](CCCNC(=N)N)C(=O)N[C@@H](CCCCN)C(N)=O)[C@@H](C)O)NC(=O)[C@H](CCCCN)NC(=O)[C@H](CCCNC(=N)N)NC(=O)[C@H](C)NC(=O)[C@H]([C@@H](C)O)NC1=O (H-ARAMKTARKETGGKAPRK-NH2; lactam 5-10)	inactive	inactive	98%	9.5%	59%	–
28.1 µM	2 to 17	95.1 µM	40.2 µM	Active	Active	CCCCCCCCCC(=O)NCCCC[C@H](NC(=O)[C@H](C)NC(=O)[C@H](CC(C)C)NC(=O)[C@H](CCC(N)=O)NC(=O)[C@H](CCCCN)NC(=O)[C@H](CCCNC(=N)N)NC(=O)[C@@H]1CCCN1C(=O)[C@H](C)NC(=O)[C@H](CCCCN)NC(=O)CNC(=O)CNC(=O)[C@@H](NC(=O)[C@@H]1CCC(=O)NCCCC[C@H](NC(=O)[C@H](CCSC)NC(=O)[C@H](C)NC(=O)[C@H](CCCNC(=N)N)NC(=O)[C@H](C)N)C(=O)N[C@@H]([C@@H](C)O)C(=O)N[C@@H](C)C(=O)N[C@@H](CCCNC(=N)N)C(=O)N[C@@H](CCCCN)C(=O)N1)[C@@H](C)O)C(N)=O (H-ARAMKTARKETGGKAPRKQLAK(Decanoyl)-NH2; lactam 5-10)	–	–	–	–	–	inhibition [14]: Dose-dependent effect
156 µM	–	198 µM	159 µM	–	–	CSCC[C@H](NC(=O)[C@@H](NC(=O)[C@H](CCCNC(=N)N)NC(=O)[C@H](C)N)[C@@H](C)O)C(=O)N[C@H]1CCCCNC(=O)CC[C@@H](C(=O)N[C@H](C(=O)NCC(=O)NCC(=O)N[C@@H](C)C(=O)N[C@@H](C)C(=O)N2CCC[C@H]2C(=O)N[C@@H](CCCNC(=N)N)C(=O)N[C@@H](CCCCN)C(=O)N[C@@H](CCC(N)=O)C(=O)N[C@@H](CC(C)C)C(=O)N[C@@H](C)C(N)=O)[C@@H](C)O)NC(=O)[C@H](CCCCN)NC(=O)[C@H](CCCNC(=N)N)NC(=O)[C@H](C)NC(=O)[C@H]([C@@H](C)O)NC1=O (H-ARTMKTARKETGGAAPRKQLA-NH2; lactam 5-10)	–	–	–	–	–	–
385 µM	–	35.6 µM	409 µM	–	–	CSCC[C@H](NC(=O)[C@@H](NC(=O)[C@H](CCCNC(=N)N)NC(=O)[C@H](C)N)[C@@H](C)O)C(=O)N[C@H]1CCCCNC(=O)CC[C@@H](C(=O)N[C@H](C(=O)NCC(=O)NCC(=O)N[C@@H](CCCCN)C(=O)N[C@@H](C)C(=O)N[C@@H](C)C(=O)N[C@@H](CCCNC(=N)N)C(=O)N[C@@H](CCCCN)C(=O)N[C@@H](CCC(N)=O)C(=O)N[C@@H](CC(C)C)C(=O)N[C@@H](C)C(N)=O)[C@@H](C)O)NC(=O)[C@H](CCCCN)NC(=O)[C@H](CCCNC(=N)N)NC(=O)[C@H](C)NC(=O)[C@H]([C@@H](C)O)NC1=O (H-ARTMKTARKETGGKAARKQLA-NH2; lactam 5-10)	–	–	–	–	–	–

SMILES	IC50 (MCF7)	fold change (FC) [3]	IC50 (K562 [4])	IC50 (Calu-6 [5])	inhibition [7]	inhibition [8]	inhibition (Calu-6 [9])	inhibition (Calu-6 [10])	inhibition [11]	Activity (K562 [12])	Activity (K562 [13])	other results
N=C(NCCCNCCCCCCCNCCCNC(=N)NC(=N)NCCC(c1ccccc1)c1ccccc1)NC(=N)NCCC(c1ccccc1)c1ccccc1	2.5 to 5.1 µM	2 to 17	4.3 µM	1.6 to 6.3 µM	–	–	–	–	–	–	–	Activity (K562 [1]): 88%; inhibition at 50 µM (Calu-6 [2]): 83%
c1ccc([C@@H]2C[C@H]2NC2CCNCC2)cc1 (relative stereo)	–	–	–	–	Active	Active	–	–	–	–	–	–
